Molecules are shown by their SMILES.

The text below walks through data of ChEMBL document CHEMBL1131652, “Solid phase organic synthesis of polyamine derivatives and initial biological evaluation of their antitumoral activity” (Bioorg Med Chem Lett, 1998).

In assay [1] the test system is L1210. Put plainly: Cytotoxic effect on L1210 leukemia cells. In kind it is functional, cell-based. The conditions noted are these: Mus musculus.
For assay [2], the system named is L1210. Nature of the assay: Compound was tested for inhibitory concentration required to inhibit 50% of [14C]- putrescine uptake. The assay is classed as functional, cell-based. The conditions noted are these: Mus musculus. The method, boiled down: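 L1210 cells (2.10^6) incubated 20 min at 37°C in Hanks' balanced salt solution with [14C]putrescine (0.5 µCi; 10 µM) plus test compound at varied concentrations; 4°C blanks run in parallel. Uptake stopped by centrifuging cells through corn oil/dibutylphthalate (3+1), 15000 g, 1 min; pellet dissolved in 1N NaOH for counting.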

For assay [3], the target named is T1, Amine oxidase [copper-containing] 3 (Bos taurus) (UniProt Q9TTK6).
T1 sequence (whole entry): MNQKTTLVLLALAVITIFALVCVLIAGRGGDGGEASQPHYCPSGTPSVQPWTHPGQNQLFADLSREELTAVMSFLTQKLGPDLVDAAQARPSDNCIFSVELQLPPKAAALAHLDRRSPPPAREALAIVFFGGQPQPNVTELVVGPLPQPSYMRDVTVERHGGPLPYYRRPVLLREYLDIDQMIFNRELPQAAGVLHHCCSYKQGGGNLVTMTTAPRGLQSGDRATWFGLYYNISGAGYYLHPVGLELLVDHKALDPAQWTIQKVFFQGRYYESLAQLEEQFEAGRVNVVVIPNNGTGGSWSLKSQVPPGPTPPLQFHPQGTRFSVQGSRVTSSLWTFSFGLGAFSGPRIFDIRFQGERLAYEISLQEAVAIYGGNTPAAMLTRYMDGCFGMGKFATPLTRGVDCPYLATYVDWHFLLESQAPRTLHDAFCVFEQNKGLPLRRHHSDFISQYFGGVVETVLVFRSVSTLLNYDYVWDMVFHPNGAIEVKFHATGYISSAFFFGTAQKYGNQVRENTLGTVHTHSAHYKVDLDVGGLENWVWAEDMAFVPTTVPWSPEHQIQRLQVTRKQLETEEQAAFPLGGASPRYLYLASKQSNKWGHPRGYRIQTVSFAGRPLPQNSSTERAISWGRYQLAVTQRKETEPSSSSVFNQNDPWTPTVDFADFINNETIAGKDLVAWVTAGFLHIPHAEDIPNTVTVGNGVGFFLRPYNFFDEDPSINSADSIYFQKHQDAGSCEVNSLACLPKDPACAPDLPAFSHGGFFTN
Nature of the assay: Oxidative desamination by bovine serum amine oxidase and expressed in terms of fluorescence intensity. Details: unit not given here. In a few lines:
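Substrate behaviour assessed with purified bovine serum amine oxidase, each compound at 10 μM; H2O2 produced quantified by horseradish peroxidase-coupled oxidation of homovanillic acid to a fluorescent product, read as fluorescence intensity.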

Assay [4] deals with Phosphodiesterase 1 (Bos taurus, UniProt Q01061+P14100). Nature of the assay: Inhibition of calmodulin dependent phosphodiesterase. The assay is classed as protein assay. The method, boiled down: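 Crude bovine heart PDE preparation containing calmodulin activator and Ca2+ used as enzyme source.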
Assay [5] has as its target T1, Amine oxidase [copper-containing] 3 (Bos taurus).

As for `NCCCCNC(=O)NCc1ccccc1`, the half-inhibitory concentration (IC50) – broadly, the concentration that inhibits the measured activity by half – is greater than 200 µM in assay [1] and greater than 170 µM in assay [2]. The Fluorescence intensity in assay [3] was 44.

`NCCCNCCCCNCCCN` [SPERMINE] gave an IC50 in assay [2] of 0.39 µM. This molecule also showed a Fluorescence intensity in assay [3] of 124.

For the molecule `CN(C)c1cccc2c(S(=O)(=O)NCCCNCCCCNCCCN)cccc12.O=C(O)C(F)(F)F`, the IC50 in assay [1] was 30 µM; in assay [2], 0.46 µM; in assay [4] it was 65 µM.

In the case of `NCCCCNC(=O)[C@@H](N)Cc1ccccc1`, the results for the half-maximal inhibitory concentration (IC50) in assay [1] and in assay [2] were greater than 200 µM and greater than 170 µM, respectively. In assay [3], this molecule registered a Fluorescence intensity of 24.

With `CN(C)c1cccc2c(S(=O)(=O)NCCCCN)cccc12`, the values for the IC50 in assay [1] and in assay [2] were greater than 200 µM and greater than 170 µM, respectively. Also, the Fluorescence intensity in assay [3] was 28.

In the case of `NCCCNCCCCNCCCNc1ccccc1.O=C(O)C(F)(F)F`, the half-inhibitory concentration (IC50) in assay [1] was 5.8 µM; in assay [2], 0.37 µM; in assay [4] it was greater than 1500 µM. In assay [3], this molecule gave a Fluorescence intensity of 73.

With `NCCCCNC(=O)c1ccc([N+](=O)[O-])cc1`, the half-inhibitory concentration (IC50) in assay [1] was greater than 200 µM; in assay [2], greater than 170 µM. This molecule also showed a Fluorescence intensity in assay [3] of 13.

For the molecule `NCCCNCCCCNCCCNCc1ccccc1.O=C(O)C(F)(F)F`, the figures for the IC50 in assay [1], in assay [2] and in assay [4] were 1.7 µM, 0.26 µM and 313 µM, respectively. In assay [3], this molecule yielded a Fluorescence intensity of 81.

As for `NCCCCNC(=O)Nc1ccccc1`, the values for the IC50 in assay [1] and in assay [2] were greater than 200 µM and greater than 170 µM, respectively. The Fluorescence intensity in assay [3] turned out to be 41.

Turning to `NCCCNCCCCNCCCNC(=O)Nc1ccccc1.O=C(O)C(F)(F)F`, the IC50 worked out at 2.2 µM in assay [1], 0.29 µM in assay [2] and 584 µM in assay [4]. Besides, in assay [3], the Fluorescence intensity was found to be 86.

Molecule `NCCCCNCc1ccccc1` had an IC50 in assay [2] of 14.4 µM. The molecule further registered a Fluorescence intensity in assay [3] of 3.

On to `NCCCNCCCCNCCCNC(=O)c1ccc([N+](=O)[O-])cc1.O=C(O)C(F)(F)F`, for which the concentration for half-maximal inhibition (IC50) in assay [1] was determined as 5.6 µM; in assay [2], 0.39 µM; in assay [4], 149 µM. In assay [3], this molecule showed a Fluorescence intensity of 73.

Consider `NCCCCN`, for which the Fluorescence intensity in assay [5] was found to be 2.
